Test results published in ChEMBL document CHEMBL4334444, “Studies of Jatrogossone A as a Reactive Oxygen Species Inducer in Cancer Cellular Models” (J Nat Prod, 2019).
The source made the active and inactive calls. The calls are words filed in the database; no cut-off is given here.

Legend:
[1] = tested on: MCF7; assay: Induction of apoptosis in human MCF7 cells assessed as increase in cleaved PARP 1 level at 30 uM by Western blot analysis; format: functional, cell-based
Procedure, shortened: (§1)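 Western blot of KOPN-8 and MCF-7 lysates made in RIPA-type buffer (Tris pH 7.5, Triton X-100, deoxycholate, SDS) with protease and phosphatase inhibitors. 30 μg protein per lane was run on 4–12% Bis-Tris SDS-PAGE and transferred to nitrocellulose. Blots were probed for cleaved caspase-7 and PARP-1 and detected with IR-dye secondaries. Menadione served as positive control: 10 μM in KOPN-8, 30 μM in MCF-7. Blots are representative of three independent experiments.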

[2] = tested on: MCF7; assay: Induction of apoptosis in human MCF7 cells assessed as increase in cleaved caspase 7 level at 30 uM by Western blot analysis; format: functional, cell-based; procedure, shortened: as §1
[3] = tested on: U2OS; assay: Induction of ROS generation in human U2OS cells at 10 to 30 uM incubated for 1 hr by CellROX green reagent based fluorescence assay; format: functional, cell-based
Procedure, shortened: (§2)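 CellROX green assay in MCF-7 or U2OS cells. Cells were exposed to test compound for 1 h at 37 °C alongside 0.5% DMSO (negative control) and menadione 10–30 μM (positive control), with or without NAC (50–500 μM) as scavenger. CellROX was then added at 5 μM final for 30 min. Cells were PBS-washed, fixed in 4% paraformaldehyde for 15 min, and fluorescence read at 535 nm.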

[4] = tested on: MCF7; assay: Induction of ROS generation in human MCF7 cells at 10 to 30 uM incubated for 1 hr in presence of NAC by CellROX green reagent based fluorescence assay; format: functional, cell-based
Procedure, shortened: (§3)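 CellROX green ROS assay: cells exposed 1 h at 37 °C (30 μM) with DMSO 0.5% (v/v) negative control, menadione 10 μM positive control, ± NAC (100 μM per figure legend). CellROX green added at 5 μM final, 30 min more; washed, fixed in 4% paraformaldehyde 15 min, fluorescence read at 485 ex/535 em. Mean and SD of at least three experiments; two-way ANOVA.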

[5] = tested on: U2OS; assay: Induction of ROS generation in human U2OS cells at 10 to 30 uM incubated for 1 hr in presence of NAC by CellROX green reagent based fluorescence assay; format: functional, cell-based; procedure, shortened: as §2
[6] = tested on: KOPN-8; assay: Induction of apoptosis in human KOPN8 cells assessed as increase in cleaved PARP 1 level at 10 uM by Western blot analysis; format: functional, cell-based; procedure, shortened: as §1
[7] = tested on: KOPN-8; assay: Induction of apoptosis in human KOPN8 cells assessed as increase in cleaved caspase 7 level at 10 uM by Western blot analysis; format: functional, cell-based; procedure, shortened: as §1
[8] = tested on: MCF7; assay: Induction of ROS generation in human MCF7 cells at 10 to 30 uM incubated for 1 hr by CellROX green reagent based fluorescence assay; format: functional, cell-based; procedure, shortened: as §3
[9] = tested on: KOPN-8; assay: Cell cycle arrest in human KOPN8 cells assessed as increase in accumulation at S phase at 2 uM incubated for 24 hrs by propidium iodide staining based flow cytometric analysis; format: functional
Procedure, shortened: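 KOPN-8 cells plated at 1.00 × 10^6 cells/plate and held 12 h at 37 °C in 5% CO2, then treated for 24 h. Cells were fixed in cold methanol, RNase-treated and stained with PI (50 μg/mL). Cell-cycle distribution by flow cytometry, with DMSO as vehicle control.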

SMILES	Activity [1]	Activity [2]	Activity [3]	Activity [4]	Activity [5]	Activity [6]	Activity [7]	Activity [8]	Activity [9]
CC1=CC(=O)c2ccccc2C1=O	Active	Active	Active	inactive	inactive	Active	Active	Active	–
CN[C@@H]1C[C@H]2O[C@@](C)([C@@H]1OC)n1c3ccccc3c3c4c(c5c6ccccc6n2c5c31)C(=O)NC4	–	–	–	–	–	–	–	–	Active
